Assay results from PMC9301951 (ACS Omega, 2022).

Legend:
[1] = molecular target: equine serum-derived BuChE (eqBuChE) (Equus caballus, UniProt P81908); assay: Cholinesterase inhibition assay, BuChE; type: biochemical, horse; conditions: read-out: BuChE inhibitory activity inhibition (%)
[2] = tested on: SK-N-SH cells; assay: Neuroprotective effect on H2O2-induced decrease in cell viability; type: cell-based; conditions: Figure 5; H2O2-treated neurons, concentrations of 0.075–0.6 μM
Outline: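 Cells challenged with H2O2 and treated with test compound at 0.15 μM. Viability given as % of control, with control set at 100%. Recovery (%) is viability of compound-treated cells minus viability of H2O2-only cells. Data are mean ± SD, n = 3.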

[3] = molecular target: electric eel-derived AChE (eeAChE) (Electrophorus electricus, UniProt O42275); assay: Cholinesterase inhibition assay, AChE; type: biochemical; conditions: read-out: AChE inhibitory activity inhibition (%)
Chain of electric eel-derived AChE (eeAChE) (O42275 24-633): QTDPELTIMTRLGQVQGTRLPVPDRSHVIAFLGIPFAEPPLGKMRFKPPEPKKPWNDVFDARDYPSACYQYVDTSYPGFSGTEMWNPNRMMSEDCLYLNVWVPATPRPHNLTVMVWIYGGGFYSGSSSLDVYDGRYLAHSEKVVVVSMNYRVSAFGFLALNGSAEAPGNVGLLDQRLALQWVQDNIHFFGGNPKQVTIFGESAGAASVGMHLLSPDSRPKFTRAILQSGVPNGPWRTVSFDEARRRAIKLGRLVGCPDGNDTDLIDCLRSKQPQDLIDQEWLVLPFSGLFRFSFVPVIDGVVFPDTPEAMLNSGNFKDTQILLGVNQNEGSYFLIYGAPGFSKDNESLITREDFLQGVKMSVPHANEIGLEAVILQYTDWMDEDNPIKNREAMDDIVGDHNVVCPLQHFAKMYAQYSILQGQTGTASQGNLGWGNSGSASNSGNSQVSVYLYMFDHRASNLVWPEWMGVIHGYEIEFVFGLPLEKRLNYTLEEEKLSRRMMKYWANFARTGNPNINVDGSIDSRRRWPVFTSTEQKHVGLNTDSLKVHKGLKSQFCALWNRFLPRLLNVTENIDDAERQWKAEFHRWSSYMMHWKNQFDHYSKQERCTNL

Chain of equine serum-derived BuChE (eqBuChE) (P81908 whole entry): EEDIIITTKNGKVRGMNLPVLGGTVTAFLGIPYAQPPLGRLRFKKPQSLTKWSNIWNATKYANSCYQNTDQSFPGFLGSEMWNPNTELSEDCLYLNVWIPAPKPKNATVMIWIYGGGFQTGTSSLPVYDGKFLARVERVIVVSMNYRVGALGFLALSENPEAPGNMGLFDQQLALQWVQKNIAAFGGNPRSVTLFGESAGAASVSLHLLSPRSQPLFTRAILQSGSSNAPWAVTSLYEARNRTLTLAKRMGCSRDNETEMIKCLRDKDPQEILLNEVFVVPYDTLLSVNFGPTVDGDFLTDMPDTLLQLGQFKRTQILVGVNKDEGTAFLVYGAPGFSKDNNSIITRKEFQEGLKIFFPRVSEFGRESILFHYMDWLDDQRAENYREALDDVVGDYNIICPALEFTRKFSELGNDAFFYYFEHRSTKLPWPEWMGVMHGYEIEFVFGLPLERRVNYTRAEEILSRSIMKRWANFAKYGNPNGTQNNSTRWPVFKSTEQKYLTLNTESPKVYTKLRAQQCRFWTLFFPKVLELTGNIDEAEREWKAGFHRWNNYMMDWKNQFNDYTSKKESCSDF

| SMILES | inhibition at 10000 µM [1] [%] | cell viability [2] [%] | inhibition at 10000 µM [3] [%] |
| --- | --- | --- | --- |
| COc1ccc2c3c1O[C@H]1C[C@@H](O)C=C[C@@]31CCN(C)C2 [galantamine] | 96.21 ± 0.18 |  |  |
| COC(=O)C1=CO[C@@H](O)[C@@H]2C(CO)=CC[C@H]12 [genipin 1, genipin] | 2.42 ± 0.18 | > 78 | 4.94 ± 0.05 |
| COC(=O)C1=CO[C@@H](O[C@@H]2O[C@H](CO)[C@@H](O)[C@H](O)[C@H]2O)[C@@H]2C(CO)=CC[C@H]12 [geniposide] | 2.09 ± 0.18 |  | 0.73 ± 0.11 |
